We go through one compound from ChEMBL document CHEMBL3872205, “Design, synthesis and evaluation of novel potent angiotensin II receptor 1 antagonists” (Eur J Med Chem, 2016).

One may read the AUC(0-inf) as total exposure, with the tail of the curve extrapolated. The MRT last is a mean duration of stay, worked out from the concentration-time curve. One may read the MRT inf as a mean duration of stay, worked out from the concentration-time curve. What is called Cmax is the highest concentration seen after dosing. Usually half-life stands for the time in which the quantity being followed falls by half. Low readings indicate fast loss, high ones slow loss. By Tmax is commonly meant the time from dosing to the highest level. One may read the AUC(0-t) as exposure summed from dosing to a finite time, without extrapolation to infinity.

Each structure is given as a SMILES string.

Assay type in all cases: ADME, organism-based
The nature of series [1]: AUC (0 to infinity) in Wistar rat kidney at 30 mg/kg, po by HPLC analysis. On the set-up: dose 30 mg/kg, route oral, time infinity. The essentials:
(§1)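 Wistar rats (180 ± 20 g) were dosed orally at 10, 15 or 30 mg/kg. Heart, liver, spleen, lung, kidney and brain were collected at 0–72 h (n = 6 per point). Tissue was rinsed, blotted and homogenized in saline (0.25 g/1 mL), then spun at 10,000 × g. Supernatant was methanol-extracted, dried under nitrogen at 50 °C, reconstituted in methanol and run on C18 HPLC (acetonitrile 60%/water 40%, 1.0 mL/min).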

Series [2] is described as follows: MRT (0 to 72 hrs) in Wistar rat lung at 10 mg/kg, po by HPLC analysis. The method in brief: (§2)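 Male Wistar rats (180 ± 20 g) received a single oral dose of 10, 15 or 30 mg/kg. Tissues were collected at 0, 0.5, 1, 2, 4, 6, 8, 12, 24, 48 and 72 h (n = 6 per point). Samples of 0.25 g were rinsed, then homogenized in saline (0.25 g/1 mL) and centrifuged at 10,000 × g. Supernatant was methanol-extracted, dried under nitrogen at 50 °C and reconstituted in methanol. Analysis was by C18 HPLC (acetonitrile 60% / water 40%, 1.0 mL/min).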

A short description of series [3]: MRT (0 to 72 hrs) in Wistar rat brain at 30 mg/kg, po by HPLC analysis. The method in brief:
(§3)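 Tissue distribution in male Wistar rats given oral 10, 15 or 30 mg/kg; heart, liver, spleen, lung, kidney and brain collected predose and 0.5–72 h post-dose (n = 6 per time). Tissue rinsed in saline, homogenised 0.25 g/1 mL saline, methanol extraction, dried under nitrogen, reconstituted in methanol. Analysis by reverse-phase C18 HPLC, acetonitrile/water 60:40, 1.0 mL/min, ambient temperature.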

A short description of series [4]: MRT (0 to infinity) in Wistar rat brain at 10 mg/kg, po by HPLC analysis. The essentials: as §2
Series [5] is described as follows: Cmax in Wistar rat brain at 10 mg/kg, po by HPLC analysis. On the set-up: dose 10 mg/kg, route oral. The essentials: as §1
Series [6] can be described thus: AUC (0 to infinity) in Wistar rat kidney at 15 mg/kg, po by HPLC analysis. On the set-up: dose 15 mg/kg, time infinity, route oral. The method in brief:
as §1

Series [7] can be described thus: MRT (0 to 72 hrs) in Wistar rat lung at 30 mg/kg, po by HPLC analysis. The essentials:
as §2

Series [8] in a line: Half life in Wistar rat Heart at 15 mg/kg, po by HPLC analysis. The method in brief: as §3
Series [9] can be described thus: Tmax in Wistar rat spleen at 15 mg/kg, po by HPLC analysis.
Series [10] in a line: Tmax in Wistar rat lung at 10 mg/kg, po by HPLC analysis. The method in brief:
as §2

The nature of series [11]: Tmax in Wistar rat plasma at 10 mg/kg, po by HPLC analysis. The essentials: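 Male Wistar rats (180 ± 20 g), 6 per dose group, each given a single oral dose. Blood was drawn by retro-orbital puncture into heparin at predose and at 0.5, 1, 2, 4, 6, 8, 12, 24, 48 and 72 h, then spun at 4000 × g and 4 °C. Plasma with internal standard was acetonitrile-precipitated, filtered and run on reverse-phase C18 HPLC (0.02 mol/L KH2PO4 55% / acetonitrile 45%, 1.0 mL/min). Calibration standards were 0.1–10 µg/mL, fitted by peak-height ratio with 1/conc² weighting.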

A short description of series [12]: Half life in Wistar rat kidney at 15 mg/kg, po by HPLC analysis. The method in brief:
as §3

The nature of series [13]: Cmax in Wistar rat lung at 15 mg/kg, po by HPLC analysis. Details: dose 15 mg/kg, route oral. The essentials:
as §3

Series [14] can be described thus: AUC (0 to infinity) in Wistar rat brain at 30 mg/kg, po by HPLC analysis. On the set-up: dose 30 mg/kg, route oral, time infinity. The method in brief:
as §1

The nature of series [15]: Cmax in Wistar rat kidney at 30 mg/kg, po by HPLC analysis. On the set-up: dose 30 mg/kg, route oral. The method in brief: as §3
Series [16] in a line: AUC (0 to 72 hrs) in Wistar rat Heart at 10 mg/kg, po by HPLC analysis. On the set-up: time < 72 hr, dose 10 mg/kg, route oral. The essentials:
as §1

Series [17] in a line: Half life in Wistar rat brain at 15 mg/kg, po by HPLC analysis. The essentials: as §3

For `CCCCC1=NC2(CCCC2)C(=O)N1Cc1ccc2c(ccn2-c2ccccc2-c2nnn[nH]2)c1`, the AUC(0-inf) in [1] is 29400 ng·h/mL; in series [6] it was 7690 ng·h/mL; in series [14], 1790 ng·h/mL. The MRT last in series [2] came to 10.6 h; in series [3], 9.03 h; in series [7] it was 4.85 h. This compound came in with a mean residence time (MRT inf) in series [4] of 8.1 h. For the same compound, the Cmax was found to be 37.2 ng/mL in series [5], 369 ng/mL in series [13] and 396 ng/mL in series [15]. Besides, the half-life in series [8] was 15.8 h; in series [12], 22.6 h; in series [17], 2.59 h. The Tmax in series [9] was determined as 1.5 h; in series [10], 2 h; in [11] it was 5.67 h. The compound further came in with an AUC(0-t) at 72 h in [16] of 825 ng·h/mL.
